Experimental data published in ChEMBL document CHEMBL4130384, “Design, synthesis and biological evaluation of novel 2-methoxyestradiol analogs as dual selective estrogen receptor modulators (SERMs) and antiangiogenic agents” (Eur J Med Chem, 2017).
Calls of active or inactive are those of the source. The rule behind the calls is not given here.

Key:
Ishikawa [1] = assay: Antiproliferative activity against human Ishikawa cells after 48 hrs by MTT assay; format: functional, cell-based
Procedure, shortened: (§1)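 Cells grown in RPMI1640 with 10% FBS and penicillin/streptomycin at 37 °C, 5% CO2. Seeded at 1 × 10^5/mL, grown 24 h, then exposed to compound at 1 × 10^-4 to 1 × 10^-7 mol/L for 48 h. Controls received medium with 1% DMSO. MTT 4 h, formazan dissolved in DMSO, absorbance at 490 nm; IC50 derived.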

HUVEC = assay: Antiproliferative activity against HUVEC after 48 hrs by MTT assay; format: functional, cell-based; details: Homo sapiens; procedure, shortened: as §1
PC-3 = assay: Antiproliferative activity against human PC3 cells after 48 hrs by MTT assay; format: functional, cell-based; details: PC-3, 48 h; procedure, shortened: as §1
Ishikawa [2] = assay: Antiproliferative activity against human Ishikawa cells assessed as suppression of proliferation at 10 uM after 48 hrs by MTT assay relative to control; format: functional
MCF7 [3] = assay: Antiproliferative activity against human MCF7 cells after 48 hrs by MTT assay; format: functional, cell-based; details: MCF7, 48 h; procedure, shortened: as §1
HepG2 = assay: Antiproliferative activity against human HepG2 cells after 48 hrs by MTT assay; format: functional, cell-based; details: HepG2, 48 h; procedure, shortened: as §1
Chorioallantoic membrane [4] = assay: In vivo antiangiogenic activity in chicken fertilized egg chorioallantoic membrane at 40 uM after 72 hrs; format: functional, organism-based; details: Gallus gallus
Procedure, shortened: (§2)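 Fertilized eggs incubated 7 days at 37 °C, 5% CO2, with saturated humidity. A ~1 cm2 shell window exposed the CAM. Compounds in DMSO were applied on sterile methyl cellulose filter papers placed on the CAM, with PBS as blank. Window taped shut, eggs incubated 72 h at 37 °C, 60% relative humidity.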

MCF7 [5] = assay: Cell cycle arrest in human MCF7 cells assessed as G0/G1 phase accumulation at 2 uM after 6 hrs by propidium iodide staining based flow cytometry (reference value: 42.62%); format: functional
Procedure, shortened: (§3)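 MCF-7 cells plated at 3 × 10^5 per well and left overnight, then treated in serum-free medium with a DMSO reference control. Cells fixed in 70% ice-cold ethanol, washed in PBS, stained with propidium iodide at 4 °C. Flow cytometry gave percentages in G1, S and G2/M phases. Mean ± SEM of three independent experiments.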

MCF7 [6] = assay: Cell cycle arrest in human MCF7 cells assessed as G0/G1 phase accumulation at 1 uM after 6 hrs by propidium iodide staining based flow cytometry (reference value: 42.62%); format: functional; procedure, shortened: as §3
MCF7 [7] = assay: Effect on AIM2 mRNA expression in human MCF7 cells at 0.5 to 2 uM by RT-PCR method; format: functional, cell-based
Procedure, shortened: (§4)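 AIM2 mRNA, an ER-independent reference transcript, measured in treated MCF-7 cells by real-time PCR. Normalized to GAPDH and quantified by the ΔΔCT method. Mean ± SD, n = 3.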

MCF7 [8] = assay: Cell cycle arrest in human MCF7 cells assessed as G2/M phase accumulation at 1 uM after 6 hrs by propidium iodide staining based flow cytometry (reference value: 22.46%); format: functional; procedure, shortened: as §3
MCF7 [9] = assay: Cell cycle arrest in human MCF7 cells assessed as S phase accumulation at 1 uM after 6 hrs by propidium iodide staining based flow cytometry (reference value: 33.14%); format: functional; procedure, shortened: as §3
MCF7 [10] = assay: Cell cycle arrest in human MCF7 cells assessed as G2/M phase accumulation after 6 hrs by propidium iodide staining based flow cytometry; format: functional; procedure, shortened: as §3
MCF7 [11] = assay: Cell cycle arrest in human MCF7 cells assessed as S phase accumulation at 2 uM after 6 hrs by propidium iodide staining based flow cytometry (reference value: 33.14%); format: functional; procedure, shortened: as §3
Chorioallantoic membrane [12] = assay: In vivo antiangiogenic activity in chicken fertilized egg chorioallantoic membrane after 72 hrs; format: functional, organism-based; details: Gallus gallus; procedure, shortened: as §2
MCF7 [13] = assay: Cell cycle arrest in human MCF7 cells assessed as G2/M phase accumulation at 2 uM after 6 hrs by propidium iodide staining based flow cytometry (reference value: 22.46%); format: functional; procedure, shortened: as §3
[14] = target: T1, Estrogen receptor (Homo sapiens) (UniProt P03372); assay: Inhibition of estrogen receptor in human MCF7 cells assessed as inhibition of estradiol-induced PgR mRNA expression by RT-PCR method relative to control; format: cell-based
T1 sequence (whole entry): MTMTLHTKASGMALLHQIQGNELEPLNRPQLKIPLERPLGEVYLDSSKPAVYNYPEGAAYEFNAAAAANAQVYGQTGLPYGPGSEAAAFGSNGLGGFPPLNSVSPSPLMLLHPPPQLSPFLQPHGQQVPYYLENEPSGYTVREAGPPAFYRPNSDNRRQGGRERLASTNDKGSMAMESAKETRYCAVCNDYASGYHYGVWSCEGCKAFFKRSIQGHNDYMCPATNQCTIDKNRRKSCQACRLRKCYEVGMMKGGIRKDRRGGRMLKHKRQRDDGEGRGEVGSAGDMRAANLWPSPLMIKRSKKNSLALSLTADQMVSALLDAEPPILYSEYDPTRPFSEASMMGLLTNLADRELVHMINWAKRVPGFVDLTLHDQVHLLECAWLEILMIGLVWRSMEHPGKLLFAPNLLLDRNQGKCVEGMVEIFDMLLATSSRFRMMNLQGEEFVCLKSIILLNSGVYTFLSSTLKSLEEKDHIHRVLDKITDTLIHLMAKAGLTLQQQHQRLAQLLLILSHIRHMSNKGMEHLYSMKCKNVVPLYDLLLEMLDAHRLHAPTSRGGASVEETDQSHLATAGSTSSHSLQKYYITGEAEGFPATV
Procedure, shortened: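 MCF-7 cells stimulated with 10 nM E2 and co-treated with compound. PgR mRNA measured by real-time PCR, normalized to GAPDH and quantified by the ΔΔCT method. The 10 nM E2 level was set as 100%. Mean ± SD, n = 3.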

MCF7 [15] = assay: Effect on AIM2 mRNA expression in human MCF7 cells at 2 uM by RT-PCR method; format: functional, cell-based; procedure, shortened: as §4

SMILES | IC50 (PC-3) | IC50 (MCF7 [3]) | IC50 (HepG2) | inhibition [14] | IC50 (Ishikawa [1]) | IC50 (HUVEC) | Activity (Ishikawa [2]) | Activity (Chorioallantoic membrane [4]) | Activity (MCF7 [5]) | Activity (MCF7 [6]) | Activity (MCF7 [7]) | Activity (MCF7 [8]) | Activity (MCF7 [9]) | Activity (MCF7 [10]) | Activity (MCF7 [11]) | Activity (Chorioallantoic membrane [12]) | Activity (MCF7 [13]) | Activity (MCF7 [15])
COc1ccc2c(c1)CC[C@@H]1[C@@H]2[C@H](OC(=O)c2ccc(NC(=O)CN(C)C)cc2)C[C@]2(C)[C@@H](OC)CC[C@@H]12 | 6.49 µM | 34.3 µM | 3.42 µM |  | 15.6 µM | 6.97 µM | Active |  |  |  |  |  |  |  |  |  |  | 
COc1cc2c(cc1O)CC[C@@H]1[C@@H]2CC[C@]2(C)[C@@H](O)CC[C@@H]12 [2-METHOXYESTRADIOL] | 12.3 µM | 6.01 µM | 11 µM |  | 8.96 µM | 14.2 µM | Active |  |  |  |  |  |  |  |  |  |  | 
CN1CCN(CC(=O)Nc2ccc(C(=O)O[C@@H]3C[C@]4(C)[C@@H](O)CC[C@H]4[C@@H]4CCc5cc(O)ccc5[C@H]43)cc2)CC1 | 19.4 µM | 29.6 µM | 15.1 µM |  | 9.66 µM | 37 µM | Active |  |  |  |  |  |  |  |  |  |  | 
CN(C)CC(=O)Nc1ccc(C(=O)O[C@@H]2C[C@]3(C)[C@@H](O)CC[C@H]3[C@@H]3CCc4cc(O)ccc4[C@H]32)cc1 | 23.4 µM | 47.2 µM | 8.92 µM |  | 37.5 µM | 32 µM | Active |  |  |  |  |  |  |  |  |  |  | 
COCOc1ccc2c(c1)CC[C@@H]1[C@@H]2[C@H](OC(=O)c2ccc(NC(=O)CN(C)C)cc2)C[C@]2(C)[C@@H](OCOC)CC[C@@H]12 | 17.6 µM | 28 µM | 23.5 µM |  | 28.5 µM | 17.7 µM | Active |  |  |  |  |  |  |  |  |  |  | 
C[C@]12C[C@@H](OC(=O)c3ccc(NC(=O)CN4CCCC4)cc3)[C@@H]3c4ccc(O)cc4CC[C@H]3[C@@H]1CC[C@@H]2O | 39.1 µM | 34.7 µM | 21.1 µM |  | 17.3 µM | 36.1 µM | Active |  |  |  |  |  |  |  |  |  |  | 
COCOc1ccc2c(c1)CC[C@@H]1[C@@H]2[C@H](OC(=O)c2ccc(NC(=O)CN3CCCC3)cc2)C[C@]2(C)[C@@H](OCOC)CC[C@@H]12 | 17.1 µM | 14.3 µM | 25.4 µM |  | 7.3 µM | 9.28 µM | Active |  |  |  |  |  |  |  |  |  |  | 
COc1cc2c(cc1OC)[C@@H]1[C@@H](CC2)[C@@H]2CC[C@H](OC)[C@@]2(C)C[C@H]1OC(=O)c1ccc(NC(=O)CN2CCCC2)cc1 | 3.74 µM | 15 µM | 3.05 µM |  | 5.51 µM | 2.63 µM | Active |  |  |  |  |  |  |  |  |  |  | 
COc1cc2c(cc1OC)[C@@H]1[C@@H](CC2)[C@@H]2CC[C@H](OC)[C@@]2(C)C[C@H]1OC(=O)c1ccc(NC(=O)CN(C)C)cc1 | 8.94 µM | 28.2 µM | 1.78 µM |  | 6.32 µM | 5.88 µM | Active |  |  |  |  |  |  |  |  |  |  | 
CC/C(=C(\c1ccccc1)c1ccc(OCCN(C)C)cc1)c1ccccc1 [TAMOXIFEN] |  |  |  |  |  |  | -60.1% |  |  |  |  |  |  |  |  |  |  | inactive

More lines, main results first:

IC50 (PC-3) | IC50 (MCF7 [3]) | IC50 (HepG2) | inhibition [14] | SMILES | IC50 (Ishikawa [1]) | IC50 (HUVEC) | Activity (Ishikawa [2]) | Activity (Chorioallantoic membrane [4]) | Activity (MCF7 [5]) | Activity (MCF7 [6]) | Activity (MCF7 [7]) | Activity (MCF7 [8]) | Activity (MCF7 [9]) | Activity (MCF7 [10]) | Activity (MCF7 [11]) | Activity (Chorioallantoic membrane [12]) | Activity (MCF7 [13]) | Activity (MCF7 [15])
4.29 µM | 4.33 µM | 5.22 µM | Dose-dependent effect | COc1cc2c(cc1OC)[C@@H]1[C@@H](CC2)[C@@H]2CC[C@H](OC)[C@@]2(C)C[C@H]1OC(=O)c1ccc(NC(=O)CN2CCN(C)CC2)cc1 | 5.55 µM | 4.85 µM | Active | Active | 17.78% | 25.95% | inactive | 44.06% | 31.14% | Dose-dependent effect | 33.77% | Dose-dependent effect | 49.19% | 
18.1 µM | 12.9 µM | 8.12 µM |  | COc1ccc2c(c1)CC[C@@H]1[C@@H]2[C@H](OC(=O)c2ccc(NC(=O)CN3CCN(C)CC3)cc2)C[C@]2(C)[C@@H](OC)CC[C@@H]12 | 7.52 µM | 5.88 µM | Active |  |  |  |  |  |  |  |  |  |  | 
2.85 µM | 4.06 µM | 2.73 µM | Dose-dependent effect | COCOc1ccc2c(c1)CC[C@@H]1[C@@H]2[C@H](OC(=O)c2ccc(NC(=O)CN3CCN(C)CC3)cc2)C[C@]2(C)[C@@H](OCOC)CC[C@@H]12 | 7.75 µM | 5.23 µM | Active | Active | 14.63% | 21.47% | inactive | 41.9% | 34.82% | Dose-dependent effect | 34.57% | Dose-dependent effect | 51.41% | 
10.6 µM | 13.7 µM | 8.64 µM |  | COc1ccc2c(c1)CC[C@@H]1[C@@H]2[C@H](OC(=O)c2ccc(NC(=O)CN3CCCC3)cc2)C[C@]2(C)[C@@H](OC)CC[C@@H]12 | 4.79 µM | 3.69 µM | Active |  |  |  |  |  |  |  |  |  |  | 
